Measured values taken from ChEMBL document CHEMBL3585278, “Effect of deuteration on metabolism and clearance of Nerispirdine (HP184) and AVE5638” (Bioorg Med Chem, 2015).

Tests used:
Liver [1] = assay: Drug metabolism in human liver S9 fraction assessed as metabolic reaction rate at 1 uM measured up to 3 hrs by LC-MS/MS analysis; assay type: ADME, subcellular; conditions: s9, 3 h
In short: (§1)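 Human liver S9 fraction, liver microsomes or hepatocytes were incubated with substrate or its deuterated analogue at 1 and 10 µM, with or without an NADPH-generating system. Substrate depletion over time was followed. Reaction rate was given as nmol/min/mg for S9 and microsomes, and nmol/min per 10^6 cells for hepatocytes.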

Hepatocyte [2] = assay: Drug metabolism in human hepatocytes assessed as metabolic reaction rate at 10 uM measured per 10^6 cells up to 3 hrs by LC-MS/MS analysis; assay type: ADME, cell-based; in short: as §1
Liver microsome [3] = assay: Drug metabolism in human liver microsomes assessed as metabolic reaction rate at 1 uM measured up to 3 hrs by LC-MS/MS analysis; assay type: ADME; in short: as §1
Liver microsome [4] = assay: Drug metabolism in human liver microsomes assessed as metabolic reaction rate at 10 uM measured up to 3 hrs by LC-MS/MS analysis; assay type: ADME; in short: as §1
Hepatocyte [5] = assay: Drug metabolism in human hepatocytes assessed as metabolic reaction rate at 1 uM measured per 10^6 cells up to 3 hrs by LC-MS/MS analysis; assay type: ADME, cell-based; in short: as §1
Liver [6] = assay: Drug metabolism in human liver S9 fraction assessed as metabolic reaction rate at 10 uM measured up to 3 hrs by LC-MS/MS analysis; assay type: ADME, subcellular; conditions: s9, 3 h; in short: as §1
Rattus norvegicus [7] = assay: In vivo drug formation in Sprague-Dawley rat treated with (3-Fluoro-pyridin-4-yl)-(3-methyl-indol-1-yl)-propylamine-d14 at 20 mg/kg, po up to 48 hrs by LC-MS/MS analysis; assay type: ADME, organism-based
In short: (§2)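 Male Sprague–Dawley rats, 5 per compound, were dosed orally at 20 mg/kg with parent or d14 analogue. Plasma collected at several times up to 48 h was analysed by LC–MS/MS for parent, N-depropylated metabolite and carboxylic acid metabolite, giving concentration–time profiles.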

Hepatocyte [8] = assay: Drug formation in human hepatocytes treated with (3-Fluoro-pyridin-4-yl)-(3-methyl-indol-1-yl)-propylamine-d14 at 2 to 10 uM up to 24 hrs by LC-MS/MS analysis; assay type: ADME, cell-based
In short: (§3)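 Plated human hepatocytes (two preparations) were incubated with parent or d14 analogue at 2 or 10 µM. Aliquots taken at several times up to 24 h were assayed by LC–MS/MS for parent, N-depropylated metabolite and carboxylic acid metabolite. Clearance was expressed as mL/h per 10^6 cells.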

[9] = Tmax in Sprague-Dawley rat at 20 mg/kg, po by LC-MS/MS analysis; assay type: ADME, organism-based; conditions: in vivo
In short: (§4)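 Male Sprague–Dawley rats (5 per compound) received 20 mg/kg orally of parent or d14 analogue. Plasma was sampled at several times up to 48 h and assayed by LC–MS/MS. Tmax is reported with a range; Cmax, AUClast, AUC and t1/2 were derived from plasma concentration–time data.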

Rattus norvegicus [10] = assay: In vivo drug metabolism in Sprague-Dawley rat assessed as 1-(3-fluoropyridin-4-ylamino)-1H-indole-3-carboxylic acid formation at 20 mg/kg, po up to 48 hrs by LC-MS/MS analysis; assay type: ADME, organism-based; in short: as §2
Liver microsome [11] = assay: Drug metabolism in human liver microsomes assessed as 1-(3-fluoropyridin-4-ylamino)-1H-indole-3-carboxylic acid-d4 formation at 5 uM up to 30 mins by LC-MS/MS analysis
[12] = AUClast in Sprague-Dawley rat at 20 mg/kg, po by LC-MS/MS analysis; assay type: ADME, organism-based; parameters: dose 20 mg/kg, route oral, time 0 - last; conditions: in vivo; in short: as §4
[13] = Half-life in Sprague-Dawley rat at 20 mg/kg, po by LC-MS/MS analysis; assay type: ADME, organism-based; conditions: in vivo; in short: as §4
[14] = AUC in Sprague-Dawley rat at 20 mg/kg, po by LC-MS/MS analysis; assay type: ADME, organism-based; conditions: in vivo; in short: as §4
Hepatocyte [15] = assay: Drug metabolism in human hepatocytes assessed as 1-(3-fluoropyridin-4-ylamino)-1H-indole-3-carboxylic acid formation at 2 to 10 uM up to 24 hrs by LC-MS/MS analysis; assay type: ADME, cell-based; in short: as §3
[16] = Cmax in Sprague-Dawley rat at 20 mg/kg, po by LC-MS/MS analysis; assay type: ADME, organism-based; parameters: dose 20 mg/kg, route oral; conditions: in vivo; in short: as §4
Rattus norvegicus [17] = assay: In vivo drug metabolism in Sprague-Dawley rat assessed as 1-(3-fluoropyridin-4-ylamino)-1H-indole-3-carboxylic acid-d4 formation at 20 mg/kg, po up to 48 hrs by LC-MS/MS analysis; assay type: ADME, organism-based; in short: as §2
Liver microsome [18] = assay: Clearance in human liver microsomes assessed as initial mean metabolism rate at 5 uM at protein concentration of 0.25 mg/ml measured per mg protein up to 30 mins by LC-MS/MS analysis; assay type: ADME; conditions: 0.5 h
In short: (§5)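 Human liver microsomes at 0.25, 0.5 or 1 mg protein/mL were incubated with 5 µM substrate (parent or d14 analogue). Aliquots taken at several times up to 30 min were assayed by LC–MS/MS for parent and N-depropylated metabolite. Initial mean metabolism rate was given as nmol/min/mg protein.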

Liver microsome [19] = assay: Clearance in human liver microsomes assessed as initial mean metabolism rate at 5 uM at protein concentration of 0.5 mg/ml measured per mg protein up to 30 mins by LC-MS/MS analysis; assay type: ADME; conditions: 0.5 h; in short: as §5
Liver microsome [20] = assay: Clearance in human liver microsomes assessed as initial mean metabolism rate at 5 uM at protein concentration of 1 mg/ml measured per mg protein up to 30 mins by LC-MS/MS analysis; assay type: ADME; conditions: 0.5 h; in short: as §5
Hepatocyte [21] = assay: Clearance in human hepatocytes at 2 uM measured per 10^6 cells up to 24 hrs by LC-MS/MS analysis; assay type: ADME, cell-based; in short: as §3
Hepatocyte [22] = assay: Drug metabolism in human hepatocytes assessed as 1-(3-fluoropyridin-4-ylamino)-1H-indole-3-carboxylic acid-d4 formation at 2 to 10 uM up to 24 hrs by LC-MS/MS analysis; assay type: ADME, cell-based; in short: as §3
Hepatocyte [23] = assay: Clearance in human hepatocytes at 10 uM measured per 10^6 cells up to 24 hrs by LC-MS/MS analysis; assay type: ADME, cell-based; in short: as §3
Hepatocyte [24] = assay: Drug formation in human hepatocytes treated with Nerispirdine at 2 to 10 uM up to 24 hrs by LC-MS/MS analysis; assay type: ADME, cell-based; in short: as §3
Rattus norvegicus [25] = assay: In vivo drug formation in Sprague-Dawley rat treated with Nerispirdine at 20 mg/kg, po up to 48 hrs by LC-MS/MS analysis; assay type: ADME, organism-based; in short: as §2
Liver microsome [26] = assay: Drug formation in human liver microsomes treated with (3-Fluoro-pyridin-4-yl)-(3-methyl-indol-1-yl)-propylamine-d14 formation at 5 uM up to 30 mins by LC-MS/MS analysis
Hepatocyte [27] = assay: Drug metabolism in human hepatocytes assessed as N-(3-fluoropyridin-4-yl)-3-methyl-1H-indol-1-amine formation at 2 to 10 uM up to 24 hrs by LC-MS/MS analysis; assay type: ADME, cell-based; in short: as §3
Liver microsome [28] = assay: Drug metabolism in human liver microsomes assessed as N-(3-fluoropyridin-4-yl)-3-methyl-1H-indol-1-amine formation at 5 uM up to 30 mins by LC-MS/MS analysis
Rattus norvegicus [29] = assay: In vivo drug metabolism in Sprague-Dawley rat assessed as (3-Fluoro-pyridin-4-yl)-(3-methyl-indol-1-yl)-amine-d7 formation at 20 mg/kg, po up to 48 hrs by LC-MS/MS analysis; assay type: ADME, organism-based; in short: as §2
Rattus norvegicus [30] = assay: In vivo drug metabolism in Sprague-Dawley rat assessed as N-(3-fluoropyridin-4-yl)-3-methyl-1H-indol-1-amine formation at 20 mg/kg, po up to 48 hrs by LC-MS/MS analysis; assay type: ADME, organism-based; in short: as §2
Liver microsome [31] = assay: Drug formation in human liver microsomes treated with Nerispirdine at 5 uM up to 30 mins by LC-MS/MS analysis

## [2H]C([2H])(N)c1cccc(C2CCN(C(=O)c3ccc(C#Cc4ccccc4F)o3)CC2)c1
Liver [1]
  Drug metabolism: 0.0081 nmol/min/mg
Hepatocyte [2]
  Drug metabolism: 0.0081 nmol/min/10^6 cells
Liver microsome [3]
  Drug metabolism: 0.0048 nmol/min/mg
Liver microsome [4]
  Drug metabolism: 0.0045 nmol/min/mg
Hepatocyte [5]
  Drug metabolism: 0.0143 nmol/min/10^6 cells
Liver [6]
  Drug metabolism: 0.0043 nmol/min/mg

## [2H]c1cc2c(C(=O)O)c([2H])n(Nc3ccncc3F)c2c([2H])c1[2H]
Rattus norvegicus [7]
  Drug metabolism: metabolite_detected
Hepatocyte [8]
  Drug metabolism: metabolite_detected

## [2H]c1cc2c(C([2H])([2H])[2H])c([2H])n(N(c3ccncc3F)C([2H])([2H])C([2H])([2H])C([2H])([2H])[2H])c2c([2H])c1[2H]
[9]
  Tmax: 0.5 h
Rattus norvegicus [10]
  Drug metabolism: metabolite_detected
Liver microsome [11]
  Drug metabolism: metabolite_notdetected
[12]
  AUC(0-t): 3670 ng·h/mL
[13]
  half-life: 11.1 h
[14]
  AUC: 3800 ng·h/mL
Hepatocyte [15]
  Drug metabolism: metabolite_detected
[16]
  Cmax: 971 ng/mL
Rattus norvegicus [17]
  Drug metabolism: metabolite_detected
Liver microsome [18]
  metabolism rate: 0.42 nmol/min/mg
Liver microsome [19]
  metabolic rate: 0.638 nmol/min/mg
Liver microsome [20]
  metabolic rate: 0.217 nmol/min/mg
Hepatocyte [21]
  CLint: 0.572 mL/h/10^6 cells
Hepatocyte [22]
  Drug metabolism: metabolite_detected
Hepatocyte [23]
  CLint: 0.196 mL/h/10^6 cells

## O=C(O)c1cn(Nc2ccncc2F)c2ccccc12
Hepatocyte [24]
  Drug metabolism: metabolite_detected
Rattus norvegicus [25]
  Drug metabolism: metabolite_detected

## [2H]c1cc2c(C([2H])([2H])[2H])c([2H])n(Nc3ccncc3F)c2c([2H])c1[2H]
Rattus norvegicus [7]
  Drug metabolism: metabolite_detected
Liver microsome [26]
  Drug metabolism: metabolite_detected
Hepatocyte [8]
  Drug metabolism: metabolite_detected

## CCCN(c1ccncc1F)n1cc(C)c2ccccc21 [NERISPIRDINE]
[9]
  Tmax: 1 h
Hepatocyte [27]
  Drug metabolism: metabolite_detected
[12]
  AUC(0-t): 4070 ng·h/mL
[13]
  half-life: 10.2 h
[14]
  AUC: 4180 ng·h/mL
Liver microsome [28]
  Drug metabolism: metabolite_detected
Rattus norvegicus [29]
  Drug metabolism: metabolite_detected
Rattus norvegicus [30]
  Drug metabolism: metabolite_detected
[16]
  Cmax: 822 ng/mL
Liver microsome [18]
  metabolism rate: 1.15 nmol/min/mg
Liver microsome [19]
  metabolic rate: 0.346 nmol/min/mg
Liver microsome [20]
  metabolic rate: 0.253 nmol/min/mg
Hepatocyte [21]
  CLint: 0.415 mL/h/10^6 cells
Hepatocyte [23]
  CLint: 0.2 mL/h/10^6 cells

## Cc1cn(Nc2ccncc2F)c2ccccc12
Hepatocyte [24]
  Drug metabolism: metabolite_detected
Liver microsome [31]
  Drug metabolism: metabolite_detected
Rattus norvegicus [25]
  Drug metabolism: metabolite_detected

## NCc1cccc(C2CCN(C(=O)c3ccc(C#Cc4ccccc4F)o3)CC2)c1
Liver [1]
  Drug metabolism: 0.0219 nmol/min/mg
Hepatocyte [2]
  Drug metabolism: 0.016 nmol/min/10^6 cells
Liver microsome [3]
  Drug metabolism: 0.0201 nmol/min/mg
Liver microsome [4]
  Drug metabolism: 0.0215 nmol/min/mg
Hepatocyte [5]
  Drug metabolism: 0.0143 nmol/min/10^6 cells
Liver [6]
  Drug metabolism: 0.0238 nmol/min/mg
